Active and inactive are the calls of the source. No cut-off for these calls is given here. Where a SMILES comes first, the peptide text is derived from it. [ ]: non-standard residue; d: D form. The star is where a group is joined. Benzoyl(4-tBu) = CC(C)(C)c1ccc(C(=O)*)cc1; Lys(Et2) = CCN(CC)CCCC[C@H](N)C(=O)O

A word on the Kd: it is the constant that tells how readily two partners part at equilibrium. What is called IC50 is the midpoint of a concentration-inhibition curve.

The target of experiment [1] is T1, Chromodomain Y-like protein (Homo sapiens, UniProt Q9Y232).
T1 sequence (Q9Y232 whole entry): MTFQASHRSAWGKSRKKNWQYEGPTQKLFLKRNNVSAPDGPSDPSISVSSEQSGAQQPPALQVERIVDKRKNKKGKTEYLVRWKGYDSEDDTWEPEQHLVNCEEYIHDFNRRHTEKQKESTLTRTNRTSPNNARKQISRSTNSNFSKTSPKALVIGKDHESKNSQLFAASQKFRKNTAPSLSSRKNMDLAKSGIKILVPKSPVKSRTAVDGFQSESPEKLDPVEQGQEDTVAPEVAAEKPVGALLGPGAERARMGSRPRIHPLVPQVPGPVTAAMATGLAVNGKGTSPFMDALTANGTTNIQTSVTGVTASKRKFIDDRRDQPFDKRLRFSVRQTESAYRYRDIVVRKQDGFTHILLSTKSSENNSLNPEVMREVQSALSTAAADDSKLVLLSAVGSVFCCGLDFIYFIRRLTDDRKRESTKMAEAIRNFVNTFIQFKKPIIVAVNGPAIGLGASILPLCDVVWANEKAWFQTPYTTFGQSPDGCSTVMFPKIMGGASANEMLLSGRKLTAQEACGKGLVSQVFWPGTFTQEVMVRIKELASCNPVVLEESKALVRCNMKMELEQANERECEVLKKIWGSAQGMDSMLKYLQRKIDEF
The experiment in a line: Binding affinity to recombinant human N-terminal GST-tagged CDYL (1 to 60 residues) expressed in Escherichia coli […] by SPR analysis. A digest of the protocol: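 GST-tagged chromodomain expressed in E. coli BL21 with 0.2 mM IPTG at 28 °C for 6 h. Purified on GSTrap, tag removed with PreScission protease. Amine-coupled to CM5 chip at pH 4.0–4.5 (5000–10000 RU). Compound run as a 1.5- or 2-fold series from 100 µM in PBSP with 5% DMSO, 25 °C, 30 µL/min, 60 s association and 60 s dissociation.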
On the technique in general: Surface plasmon resonance follows binding to a sensor surface in real time, without labels.

For experiment [2], the target named is T2, Testis-specific chromodomain protein Y 1 (Homo sapiens, UniProt Q9Y6F8).
T2 sequence (Q9Y6F8 whole entry): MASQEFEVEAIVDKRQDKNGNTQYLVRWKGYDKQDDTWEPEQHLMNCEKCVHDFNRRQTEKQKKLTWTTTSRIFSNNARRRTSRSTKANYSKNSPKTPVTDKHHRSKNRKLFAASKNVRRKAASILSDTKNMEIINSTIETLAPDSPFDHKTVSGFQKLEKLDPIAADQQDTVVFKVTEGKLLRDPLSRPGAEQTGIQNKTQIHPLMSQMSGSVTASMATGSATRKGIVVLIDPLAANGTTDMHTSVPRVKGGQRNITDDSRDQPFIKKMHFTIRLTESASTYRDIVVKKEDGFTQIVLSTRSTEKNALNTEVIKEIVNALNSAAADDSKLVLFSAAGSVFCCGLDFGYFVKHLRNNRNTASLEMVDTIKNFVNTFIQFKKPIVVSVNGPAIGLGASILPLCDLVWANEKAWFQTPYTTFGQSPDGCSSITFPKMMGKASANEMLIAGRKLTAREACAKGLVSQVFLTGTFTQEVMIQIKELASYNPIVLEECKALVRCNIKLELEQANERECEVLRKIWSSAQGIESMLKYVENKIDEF
The experiment can be described thus: Binding affinity to recombinant human N-terminal GST-tagged CDY1 (1 to 65 residues) expressed in Escherichia coli […] by SPR analysis. A digest of the protocol:
(§1)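 Chromodomain expressed with N-terminal GST tag in E. coli BL21 (IPTG 0.2 mM at OD600 0.6–0.8, 28 C for 6 h), GSTrap purified, tag cleaved by PreScission protease, amine-coupled to CM5 chip at pH 4.0–4.5 (5000–10000 RU). […] Mean ± SD of at least two replicates, each in duplicate.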

Experiment [3] concerns the target T3, Chromobox protein homolog 7 (Homo sapiens, UniProt O95931).
T3 sequence (O95931 whole entry): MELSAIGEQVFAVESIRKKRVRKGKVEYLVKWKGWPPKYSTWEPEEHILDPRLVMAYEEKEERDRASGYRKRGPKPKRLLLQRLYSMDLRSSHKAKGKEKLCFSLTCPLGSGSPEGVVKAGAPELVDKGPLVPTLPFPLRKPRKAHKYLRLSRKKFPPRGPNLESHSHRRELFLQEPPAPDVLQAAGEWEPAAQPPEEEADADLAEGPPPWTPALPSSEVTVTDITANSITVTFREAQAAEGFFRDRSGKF
The experiment can be described thus: Binding affinity to recombinant human N-terminal GST-tagged CBX7 (1 to 62 residues) expressed in Escherichia coli […] by SPR analysis. The essentials: as §1

The target in experiment [4] is T4, Chromodomain Y-like protein (Homo sapiens) (UniProt Q9Y232).
T4 sequence (whole entry): T1 sequence (Q9Y232 whole entry)
The experiment in a line: Inhibition of CDYL in human SH-SY5Y cells assessed as increase in MYT1 mRNA expression at 100 uM incubated for 24 hrs by RT-qPCR analysis. The format is cell-based. A digest of the protocol:
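SH-SY5Y cells exposed to 100 µM compound for 24 h. MYT1 mRNA measured by RT-qPCR: DNase treatment, SYBR green, 2^-ΔΔCt with GAPDH as internal control. Mean ± S.E.M. of triplicate experiments.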
For orientation: In qPCR the cycle at which signal appears reflects the starting amount.

The test system of experiment [5] is SH-SY5Y. The experiment can be described thus: Cytotoxicity against human SH-SY5Y cells assessed as reduction in cell viability incubated for 24 hrs by CCK8 assay.
In experiment [6] the test system is HEK-293T. The experiment can be described thus: Cytotoxicity against human HEK293T cells assessed as reduction in cell viability incubated for 24 hrs by CCK8 assay. (Formazan colour is commonly taken as a measure of viable cells.)
The target in experiment [7] is T4, Chromodomain Y-like protein (Homo sapiens). The experiment in a line: Inhibition of CDYL in human SH-SY5Y cells assessed as increase in MYT1 mRNA expression incubated for 24 hrs by RT-qPCR analysis. The format is cell-based. A digest of the protocol: (§2)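 SH-SY5Y or HEK-293T cells grown in DMEM with 10% FBS and treated with compound for 24 h. mRNA quantified by SYBR green RT-qPCR after DNase treatment, 2^-ΔΔCt method with GAPDH as reference, relative to DMSO. Mean ± S.E.M. of triplicate experiments, Student's t-test.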

For experiment [8] the target is unchanged. The experiment can be described thus: Inhibition of CDYL in human HEK293T cells assessed as increase in MYT1 mRNA expression at 50 to 200 uM incubated for 24 hrs by RT-qPCR analysis. The format is cell-based. The essentials:
as §2

Experiment [9] shares this target. The experiment in a line: Inhibition of CDYL in human HEK293T cells assessed as increase in BDNF mRNA expression at 50 to 200 uM incubated for 24 hrs by RT-qPCR analysis. The format is cell-based. A digest of the protocol: as §2
Experiment [10] has the same target. The experiment can be described thus: Inhibition of CDYL in human HEK293T cells assessed as increase in VGF mRNA expression at 50 to 200 uM incubated for 24 hrs by RT-qPCR analysis. The format is cell-based. The essentials:
as §2

Experiment [11] has the same target. The experiment in a line: Inhibition of CDYL in human SH-SY5Y cells assessed as BDNF mRNA expression at 50 to 200 uM incubated for 24 hrs by RT-qPCR analysis. In kind it is cell-based. A digest of the protocol: as §2
Experiment [12] has the same target. The experiment can be described thus: Inhibition of CDYL in human SH-SY5Y cells assessed as VGF mRNA expression at 50 to 200 uM incubated for 24 hrs by RT-qPCR analysis. The format is cell-based. The essentials:
as §2

Experiment [13] has the same target. The experiment can be described thus: Inhibition of CDYL in human SH-SY5Y cells assessed as MYT1 mRNA expression at 50 to 200 uM incubated for 24 hrs by RT-qPCR analysis. In kind it is cell-based. The essentials:
as §2

Experiment [14] has the same target. The experiment in a line: Effect on CDYL-mediated MYT1 mRNA expression in human SH-SY5Y cells up to 200 uM incubated for 24 hrs by RT-qPCR analysis. The format is cell-based.
Experiment [15] has the same target. The experiment can be described thus: Effect on CDYL-mediated MYT1 mRNA expression in human HEK293T cells up to 200 uM incubated for 24 hrs by RT-qPCR analysis. The format is cell-based.
The target is the same in experiment [16]. The experiment in a line: Inhibition of CDYL in human SH-SY5Y cells assessed as increase in BDNF mRNA expression incubated for 24 hrs by RT-qPCR analysis. In kind it is cell-based. The essentials: as §2
The target is the same in experiment [17]. The experiment in a line: Inhibition of CDYL in human SH-SY5Y cells assessed as increase in VGF mRNA expression incubated for 24 hrs by RT-qPCR analysis. The format is cell-based. A digest of the protocol: as §2

Regarding `CCc1ccc(C(=O)CC2(O)C(=O)Nc3ccc(Cl)cc32)cc1` (centres undefined), the Kd in experiment [1] was determined as 55.6 µM; in experiment [2], 33.5 µM; in experiment [3], 12.1 µM. Besides, in experiment [4], the result was Active.
As to `COc1cccc(C(=O)Cn2c(=O)[nH]c3ccc(Cl)cc32)c1`, the Kd turned out to be 14.8 µM in experiment [1], 70.4 µM in experiment [2] and 28.9 µM in experiment [3]. For the same molecule, the IC50 in experiment [5] and in [6] was over 200 µM each time.
`COc1cccc(C(=O)CC2(O)C(=O)Nc3ccc(Cl)cc32)c1` (racemic): the values for the Kd in experiment [1] and in experiment [3] were 4.9 µM and 84.4 µM, respectively. In addition, the Activity entry in [7] is “Dose-dependent effect”. Besides, the figures for the IC50 in [5] and in experiment [6] were 68.1 µM and 56.1 µM, respectively.
On to `COc1cccc(C(=O)CC2C(=O)Nc3ccc(Cl)cc32)c1` (racemic), for which the Kd in experiment [1] was 1.2 µM; in [2] it was over 200 µM. In addition, the IC50 in experiment [5] worked out at 43.4 µM; in experiment [6] it was 36.9 µM.
Consider `COc1ccc2oc(=O)n(CC(=O)N3CCC(N4CCCC4)CC3)c2c1`, for which the results for the dissociation constant Kd in experiment [1] and in experiment [3] were 12.5 µM and 8.2 µM, respectively. In addition, the result in [8], in experiment [9], in experiment [10], in [11], in experiment [12] and in experiment [13] was inactive.
Take `CCN(CC)CCCC[C@H](NC(=O)[C@H](CC(C)C)NC(=O)[C@H](C)NC(=O)[C@H](Cc1ccccc1)NC(=O)c1ccc(C(C)(C)C)cc1)C(=O)N[C@@H](CO)C(=O)OC` ({Benzoyl(4-tBu)}-FAL[Lys(Et2)]S-OMe): the Kd in [1] is 5.6 µM. Moreover, the outcome in experiment [14] and in [15] was inactive.
For `COc1cccc(C(=O)/C=C2\C(=O)Nc3ccc(Cl)cc32)c1`, the Kd in experiment [1] is 15.4 µM; in experiment [2], 10.3 µM. Moreover, the results for the IC50 in [5] and in experiment [6] were 21.5 µM and 16.6 µM, respectively.
With `CC(C)N1C(=O)C(O)(CC(=O)c2ccco2)c2ccccc21` (centres undefined), the dissociation constant (Kd) in experiment [1] was 13.1 µM; in [2], 61.6 µM; in [3], 41.1 µM.
With `Nc1ccc2c(c1)sc(=O)n2CC(=O)c1c[nH]c2ccccc12`, the Kd in experiment [1] is 3.5 µM; in experiment [2], 51.1 µM; in experiment [3], 6.5 µM.
`CCCCN1C(=O)C(O)(CC(=O)c2cccc(OC)c2)c2ccccc21` (centres undefined): the Kd in [1] came to 100 µM; in experiment [2] it was 17.2 µM; in experiment [3] it was 8.8 µM.
For `O=C(Cn1c(=O)oc2ccccc21)c1ccc2ccccc2c1`, the values for the Kd in [1], in experiment [2] and in experiment [3] were 2.6 µM, 41.7 µM and 14.2 µM, respectively. Further, the Activity entry in experiment [7], in [16] and in experiment [17] was “Dose-dependent effect” throughout. The outcome in [8], in [9] and in experiment [10] was Active.
`O=C(Cn1c(=O)oc2ccc(F)cc21)c1ccc2ccccc2c1`: the Kd in experiment [1] was 20.1 µM; in experiment [2] it was 210 µM; in experiment [3], 40.2 µM.

The values above are taken from ChEMBL document CHEMBL4359913, “Identification and characterization of benzo[d]oxazol-2(3H)-one derivatives as the first potent and selective small-molecule inhibitors of chromodomain protein CDYL” (Eur J Med Chem, 2019).
